What was measured:
SW-620 = assay: Cytotoxicity against human SW-620 cells assessed as reduction in cell viability after 72 hrs by MTT assay; assay type: functional, cell-based; conditions: SW-620, 72 h
In short: (§1)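 Cells seeded at 5000/well and precultured 1 day. HCT116 grown in McCoy's 5A + 10% FBS; SW620 and HEK293 in DMEM + 10% FBS; CCD18Co in DMEM + 15% FBS. Compounds from 0.1 M DMSO stocks were tested at 10^-10 to 10^-4 mol/L in sixplicate: HCT116 and HEK293 for 48 h, SW620 and CCD18Co for 72 h, at 37 °C, 5% CO2. MTT (5 mg/mL) added for 4 h, then A570 read; IC50 estimated.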

HCT-116 [1] = assay: Cytotoxicity against human HCT-116 cells assessed as reduction in cell viability after 48 hrs by MTT assay; assay type: functional, cell-based; conditions: HCT-116, 48 h; in short: as §1
CCD-18Co = assay: Cytotoxicity against human CCD-18Co cells assessed as reduction in cell viability after 72 hrs by MTT assay; assay type: cell-based; in short: as §1
HEK293 = assay: Cytotoxicity against HEK293 cells assessed as reduction in cell viability after 48 hrs by MTT assay; assay type: cell-based; conditions: Homo sapiens, HEK293, 48 h; in short: as §1
HCT-116 [2] = assay: Antitumour activity against human HCT-116 cells xenografted in BALB/c nude mouse assessed as tumour growth inhibition at 5 mg/kg, ip administered once for every 7 days for 14 days relative to control; assay type: functional; conditions: HCT-116, ip, 336 h, time 14 day, read-out: TGI
In short: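 Male BALB/c nude mice received s.c. HCT116 cells (2 × 10^6 in 0.2 mL PBS). Once tumours reached 100-200 mm3, mice were randomized into groups of six. Dosing was ip, 0.1 mL/10 g, once every 7 days, in DMSO 0.5%/castor oil 5%/ethanol 5%/saline 89.5%; vehicle controls got solvent. Caliper volume V = L×W²×0.52 read every 2-3 days. Tumours excised and weighed on day 14.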

[3] = Toxicity in BALB/c nude mouse xenografted with human HCT-116 cells assessed as reduction in body weight at 5 mg/kg, ip administered once for every 7 days for 14 days relative to control; assay type: organism-based; design: scale not given: the % may be the effect or the level left; conditions: in vivo, 336 h, time 14 day
In short: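 HCT116 s.c. xenografts in male BALB/c nude mice, n = 6 per group. Dosing was ip once every 7 days for 2 weeks in DMSO/castor oil/ethanol/saline; vehicle controls got solvent. Body weight recorded every other day or every three days. Weight loss taken at day 14. Mean ± SD.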

[4] = Toxicity in BALB/c nude mouse xenografted with human HCT-116 cells assessed as concentrated nucleus in liver at 5 mg/kg, ip administered once for every 7 days for 14 days by H and E staining based assay; assay type: organism-based; conditions: in vivo, 336 h, time 14 day
In short: (§2)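 At the end of the 14-day ip xenograft study (HCT116, BALB/c nude), heart and liver were collected from vehicle and molar-equivalent dose groups. Tissues fixed in 10% formalin in PBS and stained with H&E. Liver examined at 400×, heart at 100×.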

[5] = Toxicity in BALB/c nude mouse xenografted with human HCT-116 cells assessed as disordered myocardial fiber in heart at 5 mg/kg, ip administered once for every 7 days for 14 days by H and E staining based assay; assay type: organism-based; conditions: in vivo, 336 h, time 14 day; in short: as §2
[6] = Toxicity in BALB/c nude mouse xenografted with human HCT-116 cells assessed as inflammatory cell invasion in heart at 5 mg/kg, ip administered once for every 7 days for 14 days by H and E staining based assay; assay type: organism-based; conditions: in vivo, 336 h, time 14 day; in short: as §2
[7] = Toxicity in ip dosed Kunming mouse measured for 14 days; assay type: organism-based; conditions: in vivo, time 14 day
In short: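 Healthy Kunming mice of both sexes, 20 ± 2 g, randomised into 5 groups of 10 matched for weight and size. Compound given once intraperitoneally at 400, 300, 250 or 150 mg/kg in formulation solvent (0.5% DMSO, 5% castor oil, 5% ethanol, 89.5% saline), 0.1 mL per 10 g; vehicle controls received solvent. Deaths recorded daily for 14 days; LD50 by Bliss method.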

[8] = AUC (0 to t) in Sprague-Dawley rat at 5 mg/kg, iv measured up to 72 hrs by LC-MS/MS analysis; assay type: ADME, organism-based; design: route intravenous, dose 5 mg/kg, time <=72; conditions: in vivo
In short: (§3)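 Male SD rats (180-200 g), fasted 12 h with free water, n = 3 per group. Single tail-vein dose of 5 mg/kg in 0.5% DMSO/5% castor oil/5% ethanol/89.5% saline. Retro-orbital blood drawn 0.083-72 h with heparin. Plasma protein-precipitated with methanol containing paclitaxel internal standard, then analysed by LC-MS/MS. Parameters from non-compartmental analysis, mean ± SD. For the DTX group, parameters were calculated after converting dose to the molar equivalent of the prodrug.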

[9] = AUC (0 to infinity) in Sprague-Dawley rat at 5 mg/kg, iv measured up to 72 hrs by LC-MS/MS analysis; assay type: ADME, organism-based; design: route intravenous, dose 5 mg/kg, time <=72; conditions: in vivo, 72 h; in short: as §3
[10] = MRT (0 to infinity) in Sprague-Dawley rat at 5 mg/kg, iv measured up to 72 hrs by LC-MS/MS analysis; assay type: ADME, organism-based; conditions: in vivo; in short: as §3
[11] = Half life in Sprague-Dawley rat at 5 mg/kg, iv measured up to 72 hrs by LC-MS/MS analysis; assay type: ADME, organism-based; conditions: in vivo; in short: as §3
[12] = Apparent volume of distribution in Sprague-Dawley rat at 5 mg/kg, iv measured up to 72 hrs by LC-MS/MS analysis; assay type: ADME, organism-based; conditions: in vivo, read-out: Vz; in short: as §3
[13] = Apparent clearance in Sprague-Dawley rat at 5 mg/kg, iv measured up to 72 hrs by LC-MS/MS analysis; assay type: ADME, organism-based; conditions: in vivo, 5 mg/kg, 72 h; in short: as §3
[14] = Drug uptake in BALB/c nude mouse xenografted with human HCT-116 cells assessed as drug level in heart at 5 mg/kg, iv measured up to 24 hrs by LC-MS/MS analysis; assay type: ADME, organism-based; conditions: in vivo
In short: (§4)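 Male BALB/c nude mice bearing s.c. HCT116 tumours (200-300 mm3), 20 per group. Single tail-vein dose of 5 mg/kg. Five mice per group killed at 0.5, 4, 8 and 24 h and heart-perfused with PBS. Tissues homogenized in saline (4 µL/mg) and precipitated with methanol containing paclitaxel internal standard. Prodrug, released DTX and free DTX measured by LC-MS/MS.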

[15] = Drug uptake in BALB/c nude mouse xenografted with human HCT-116 cells assessed as drug level in liver at 5 mg/kg, iv measured up to 24 hrs by LC-MS/MS analysis; assay type: ADME, organism-based; conditions: in vivo; in short: as §4
[16] = Drug uptake in BALB/c nude mouse xenografted with human HCT-116 cells assessed as drug level in spleen at 5 mg/kg, iv measured up to 24 hrs by LC-MS/MS analysis; assay type: ADME, organism-based; conditions: in vivo; in short: as §4
[17] = Drug uptake in BALB/c nude mouse xenografted with human HCT-116 cells assessed as drug level in lung at 5 mg/kg, iv measured up to 24 hrs by LC-MS/MS analysis; assay type: ADME, organism-based; conditions: in vivo; in short: as §4
[18] = Drug uptake in BALB/c nude mouse xenografted with human HCT-116 cells assessed as drug level in kidney at 5 mg/kg, iv measured up to 24 hrs by LC-MS/MS analysis; assay type: ADME, organism-based; conditions: in vivo; in short: as §4
[19] = Drug uptake in BALB/c nude mouse xenografted with human HCT-116 cells assessed as drug level in tumour at 5 mg/kg, iv measured up to 24 hrs by LC-MS/MS analysis; assay type: ADME, organism-based, Neoplasm; conditions: in vivo; in short: as §4

SMILES: CC(=O)O[C@@]12CO[C@@H]1C[C@H](O)[C@@]1(C)C(=O)[C@H](O)C3=C(C)[C@@H](OC(=O)[C@H](O)[C@@H](NC(=O)OC(C)(C)C)c4ccccc4)C[C@@](O)([C@@H](OC(=O)c4ccccc4)[C@H]21)C3(C)C [DOCETAXEL ANHYDROUS]
- IC50 (SW-620): 0.02 µM
- IC50 (HCT-116 [1]): 0.0035 µM
- IC50 (CCD-18Co): 117 µM
- IC50 (HEK293): 19.7 µM
- inhibition in vivo at 5 mg/kg (HCT-116 [2]): 42.7%
- Activity [3]: 13%
- Activity [4]: Toxic
- Activity [5]: Toxic
- Activity [6]: Toxic
- LD50 at 336 h [7]: 74.1 mg/kg
- AUC(0-t) at 72 h [8]: 930 ng·h/mL
- AUC [9]: 867 ng·h/mL
- MRT inf [10]: 3.76 h
- half-life [11]: 5.75 h
- Vd [12]: 22.6 L/kg
- CL(app) [13]: 46 mL/min/kg
- Drug uptake [14]: Active
- Drug uptake [15]: Active
- Drug uptake [16]: Active
- Drug uptake [17]: Active
- Drug uptake [18]: Active
- Drug uptake [19]: Active

From ChEMBL document CHEMBL4680238, “Novel octapeptide-DTX prodrugs targeting MMP-7 as effective agents for the treatment of colorectal cancer with lower systemic toxicity” (Eur J Med Chem, 2020)
